Results from ChEMBL document CHEMBL2069263, “Synthesis and characterization of quinoline-based thiosemicarbazones and correlation of cellular iron-binding efficacy to anti-tumor efficacy” (Bioorg Med Chem Lett, 2012).
Activity calls are given as the source filed them. No cut-off for these calls is given here.

Tests used:
[1] = test system: SK-N-MC; experiment: Antiproliferative activity against human SK-N-MC cells after 72 hrs by MTT assay; type: functional, cell-based
In short: (§1)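 Cells (SK-N-MC neuroepithelioma, HCT116 colon cancer p53+/+ or p53−/−, normal human dermal fibroblasts) were exposed to compounds for 72 h and proliferation was measured by standard methods. IC50 is reported as mean ± SD of three experiments.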

[2] = test system: HCT-116; experiment: Antiproliferative activity against p53-deficient human HCT116 cells after 72 hrs by MTT assay; type: functional, cell-based; details: HCT-116, 72 h; in short: as §1
[3] = test system: HCT-116; experiment: Antiproliferative activity against human HCT116 cells expressing p53 after 72 hrs by MTT assay; type: functional, cell-based; details: HCT-116, 72 h; in short: as §1
[4] = test system: SK-N-MC; experiment: Iron chelation activity in human SK-N-MC cells assessed as inhibition of 59Fe uptake from transferrin complex at 25 uM after 3 hrs by gamma scintillation counting relative to control; type: functional; set-up: scale not given: the % may be the effect or the level left
In short: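 SK-N-MC cells were incubated with 59Fe-transferrin, with or without chelator, for 3 h at 37 °C and washed 4 times with ice-cold PBS. Internalized 59Fe was taken as the pronase-resistant fraction after pronase (1 mg/mL, 30 min, 4 °C) and counted by γ-scintillation. Uptake is expressed relative to control, mean ± SD of three experiments.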

[5] = test system: NHDF; experiment: Antiproliferative activity against human NHDF cells after 72 hrs by MTT assay; type: cell-based; in short: as §1
[6] = test system: SK-N-MC; experiment: Iron chelation activity in human SK-N-MC cells assessed as cellular 59Fe released at 25 uM incubated for 3 hrs post 59Fe-transferrin-labeling by gamma scintillation counting; type: functional
In short: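 SK-N-MC cells were prelabeled with 59Fe-transferrin for 3 h at 37 °C and washed 4 times with ice-cold PBS. They were then reincubated for 3 h at 37 °C with or without chelator. Released 59Fe was counted by scintillation counting. Results are mean ± SD of three experiments.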

[7] = test system: HCT-116; experiment: Antiproliferative activity against human HCT116 cells expressing p53 assessed as cell survival at 1 nM after 9 days by clonogenic assay relative to control; type: functional
[8] = test system: HCT-116; experiment: Antiproliferative activity against human HCT116 cells expressing p53 assessed as cell survival at 5 nM after 9 days by clonogenic assay relative to control; type: functional
[9] = test system: HCT-116; experiment: Antiproliferative activity against human HCT116 cells expressing p53 assessed as cell survival at 0.5 nM after 9 days by clonogenic assay relative to control; type: functional
[10] = test system: HCT-116; experiment: Antiproliferative activity against human HCT116 cells expressing p53 assessed as cell survival at 20 uM after 9 days by clonogenic assay relative to control; type: functional
[11] = test system: HCT-116; experiment: Antiproliferative activity against p53-deficient human HCT116 cells assessed as cell survival at 20 uM after 9 days by clonogenic assay relative to control; type: functional
[12] = test system: HCT-116; experiment: Antiproliferative activity against human HCT116 cells expressing p53 assessed as cell survival at 25 uM after 9 days by clonogenic assay relative to control; type: functional
[13] = test system: HCT-116; experiment: Antiproliferative activity against p53-deficient human HCT116 cells assessed as cell survival at 25 uM after 9 days by clonogenic assay relative to control; type: functional
[14] = test system: HCT-116; experiment: Antiproliferative activity against human HCT116 cells expressing p53 assessed as cell survival at 30 uM after 9 days by clonogenic assay relative to control; type: functional
[15] = test system: HCT-116; experiment: Antiproliferative activity against p53-deficient human HCT116 cells assessed as cell survival at 30 uM after 9 days by clonogenic assay relative to control; type: functional
[16] = test system: HCT-116; experiment: Antiproliferative activity against human HCT116 cells expressing p53 assessed as cell survival at 40 uM after 9 days by clonogenic assay relative to control; type: functional
[17] = test system: HCT-116; experiment: Antiproliferative activity against p53-deficient human HCT116 cells assessed as cell survival at 40 uM after 9 days by clonogenic assay relative to control; type: functional
[18] = test system: HCT-116; experiment: Antiproliferative activity against human HCT116 cells expressing p53 assessed as cell survival at 50 uM after 9 days by clonogenic assay relative to control; type: functional
[19] = test system: HCT-116; experiment: Antiproliferative activity against p53-deficient human HCT116 cells assessed as cell survival at 50 uM after 9 days by clonogenic assay relative to control; type: functional
[20] = Therapeutic index, ratio of IC50 for human NHDF cells to IC50 for human SK-N-MC cells; type: cell-based; details: NHDF cells and SK-N-MC cells, read-out: Ratio IC50
In short: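 Ratio of NHDF IC50 to SK-N-MC IC50. Both IC50s come from anti-proliferative assays after a 72 h incubation with the chelator. Each IC50 is the mean ± SD of three experiments.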

IC50 [1]	IC50 [2]	IC50 [3]	Compound	Activity [4]	IC50 [5]	Activity [6]	also measured
> 12.5 µM	19.6 µM	23.2 µM	CCNC(=S)N/N=C/c1ccc2ccccc2n1	49%			
> 12.5 µM	3.15 µM	2.62 µM	CCNC(=S)N/N=C/c1ccc2cccc(O)c2n1	49%	> 25 µM	inactive	
> 12.5 µM	20.9 µM	25 µM	Oc1cccc2ccc(/C=N/NC(=S)Nc3ccccc3)nc12	49%		inactive	
0.014 µM	0.005 µM	0.002 µM	CN(C)C(=S)NN=C(c1ccccn1)c1ccccn1		15.4 µM		fold change (FC) [7]: 0.8541; fold change (FC) [8]: 0.1922; fold change (FC) [9]: 1.0629
> 12.5 µM	2.17 µM	1.71 µM	CNC(=S)N/N=C/c1ccc2cccc(O)c2n1	49%	> 25 µM	inactive	
0.62 µM	8.06 µM	> 25 µM	CNC(=S)N/N=C/c1c(O)ccc2cccnc12	45%	> 25 µM	33%	fold change (FC) [10]: 0.05; fold change (FC) [11]: 0.06; fold change (FC) [12]: 0.041; fold change (FC) [13]: 0.034; fold change (FC) [14]: 0.039; fold change (FC) [15]: 0.012; fold change (FC) [16]: 0.014; fold change (FC) [17]: 0.004; fold change (FC) [18]: 0; fold change (FC) [19]: 0
			CN(C)C(=S)N/N=C(/c1ccccc1)c1ccccn1				fold change (FC) [7]: 0.1273; fold change (FC) [9]: 0.6762
0.81 µM	0.37 µM	4.86 µM	CN(C)C(=S)N/N=C/c1ccc2ccccc2n1	49%	11.7 µM		selectivity ratio [20]: 14
1.3 µM			O=C(N/N=C/c1c(O)ccc2ccccc12)c1ccncc1				
0.11 µM	> 25 µM	20.8 µM	CN(C)C(=S)N/N=C/c1c(O)ccc2cccnc12	18%	14.9 µM	33%	selectivity ratio [20]: 131
> 12.5 µM	> 25 µM	> 25 µM	CNC(=S)N/N=C/c1ccc2ccccc2n1	49%			
9.69 µM	0.27 µM	> 15 µM	CN(C)C(=S)N/N=C/c1ccc2cccc(O)c2n1	14%	15.8 µM	33%	
1.63 µM	18.6 µM	16.3 µM	Oc1ccc2cccnc2c1/C=N/NC(=S)Nc1ccccc1	49%	14.9 µM		
> 12.5 µM	21.4 µM	22.3 µM	S=C(N/N=C/c1ccc2ccccc2n1)Nc1ccccc1			inactive	
0.19 µM	> 25 µM	> 25 µM	CCNC(=S)N/N=C/c1c(O)ccc2cccnc12	24%	> 25 µM	33%	
12.5 µM			CC(=O)N(O)CCCCCNC(=O)CCC(=O)N(O)CCCCCNC(=O)CCC(=O)N(O)CCCCCN [DEFEROXAMINE]				
